The source of these data is ChEMBL document CHEMBL1142606, “Antibiotic bisanthraquinones produced by a streptomycete isolated from a cyanobacterium associated with Ecteinascidia turbinata” (J Nat Prod, 2006).

For one assay, the system named is Staphylococcus aureus. The experiment in a line: Antibacterial activity against methicillin-resistant Staphylococcus aureus ATCC 43300 after 18 hrs by broth dilution assay. The format is functional, organism-based. The settings on record: ATCC 43300, 18 h. The method in brief: (§1)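 Broth dilution; MRSA ATCC 43300 in trypticase soy medium, VRE ATCC 51299 in brain heart infusion medium. Cultures grown 14 h on rotary shaker at 38 °C, diluted to A600 0.04-0.06, then further 10-fold, dispensed to microtiter wells. Compounds tested in dilution series, ten replicates each; growth read as A600 after 18 h; IC50 reported.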
A general note: Dilution methods test growth across graded concentrations, often in twofold steps.

For the next assay, the system named is Enterococcus faecalis. The experiment in a line: Antibacterial activity against vancomycin-resistant Enterococcus faecalis ATCC 51299 after 18 hrs by broth dilution assay. In kind it is functional, organism-based. The settings on record: ATCC 51299, 18 h. The method in brief: as §1
A short description of assay [1]: Cytotoxicity against human HCT 116 cells. The format is functional, cell-based.

By IC50 is commonly meant the concentration at which inhibition is half-maximal. A higher IC50 goes with weaker potency. On to `CC1=CC(O)=C2C(=O)c3c(O)cccc3[C@@]34Oc5c(ccc6c5C(=O)c5c(O)cc(C)cc5C6=O)C23[C@@H]1[C@H](C)O4` (stereo partly specified), for which the IC50 amounted to 31 µM in the assay with Staphylococcus aureus, 130 µM in the assay on Enterococcus faecalis and 6.6 µM in assay [1].

As to `Cc1cc(O)c2c(c1)C(=O)c1ccc3c(c1C2=O)O[C@@]12O[C@@H](C)[C@H]4C31C(=C(O)C[C@@]4(C)O)C(=O)c1c(O)cccc12` (stereo partly specified), the IC50 in the assay on Staphylococcus aureus was 0.15 µM; in the assay on Enterococcus faecalis, 2 µM; in assay [1], 3.3 µM.

Take `Cc1cc(O)c2c(c1)C(=O)c1ccc3c(c1C2=O)O[C@@]12O[C@@H](C)[C@@]4(O)C31C(=C(O)C[C@@]4(C)O)C(=O)c1c(O)cccc12` (stereo partly specified): the IC50 in the assay with Staphylococcus aureus stood at 0.36 µM; in the assay on Enterococcus faecalis, 12 µM; in assay [1], 5.6 µM.

Turning to `CN(C)[C@@H]1C(O)=C(C(N)=O)C(=O)[C@@]2(O)C(O)=C3C(=O)c4c(O)cccc4[C@@](C)(O)[C@H]3C[C@@H]12` [TETRACYCLINE], the IC50 in the assay with Staphylococcus aureus worked out at 0.2 µg/mL; with Enterococcus faecalis it was 0.7 µg/mL.
